In ChEMBL document CHEMBL4007421, “Discovery and Preclinical Characterization of 3-((4-(4-Chlorophenyl)-7-fluoroquinoline-3-yl)sulfonyl)benzonitrile, a Novel Non-acetylenic Metabotropic Glutamate Receptor 5 (mGluR5) Negative Allosteric Modulator for Psychiatric Indications” (J Med Chem, 2017):
In brackets after ≈: the same amount, converted by molar mass. Activity calls are given as the source filed them. The rule behind the calls is not given here.

Experiments:
Liver [1] = assay: Intrinsic clearance in rat liver microsomes at 2.5 uM assessed per gram of liver; type: ADME, microsome
Rattus norvegicus [2] = assay: Anxiolytic activity in ip dosed Wistar rat assessed as increase in water drinking time during punished period administered as suspension by Vogel punished drinking conflict test; type: functional; settings: read-out: MED
Summary of the method: (§1)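 Vogel punished-drinking test in rats, single i.p. or p.o. dose as suspension in 5% Tween 80; plasma sampled ~45 min after i.p. or ~75 min after p.o. dosing.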

Rattus norvegicus [3] = assay: Anxiolytic activity in po dosed Wistar rat assessed as increase in water drinking time during punished period administered as suspension by Vogel punished drinking conflict test; type: functional; settings: read-out: MED; summary of the method: as §1
Rattus norvegicus [4] = assay: Therapeutic index, ratio of MED for effect on spatial learning performance in po dosed Wistar rat by Morris water maze test to MED for anxiolytic activity in Wistar rat by Vogel punished drinking conflict test
Summary of the method: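 Index is the Morris water maze minimum effective dose (oral, given 1 h before the first daily trial, 4 days of 3 trials) divided by the Vogel punished drinking minimum effective dose.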

Rattus norvegicus [5] = assay: Therapeutic index, ratio of plasma concentration causing effect on spatial learning performance in po dosed Wistar rat by Morris water maze test to plasma concentration causing anxiolytic activity in Wistar rat by Vogel punished drinking conflict test
Summary of the method: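 Index is the plasma level in rats at 30 mg/kg p.o. in the Morris water maze (sampled after the last trial on Day 4) divided by the plasma level at the Vogel minimum effective dose. Vogel plasma was sampled right after the test.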

[6] = Aqueous solubility of the compound at pH 7.4; type: physicochemical
MDR1 [7] = assay: Apparent inward permeability in MDCK2-MDR1 cells; type: ADME, cell-based, Canis lupus familiaris; settings: dog, MDCK-MDR1
MDR1 [8] = assay: Ratio of apparent outward permeability to apparent inward permeability in MDCK2-MDR1 cells; type: ADME, cell-based, Canis lupus familiaris; settings: dog, MDCK-MDR1
Summary of the method: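 MDCKII-MDR1 cell monolayers used as an in vitro surrogate of brain penetration. Transport was measured in both the inward and outward directions, and an apparent permeability (Papp) was calculated for each. The directional ratio (PDR) is Papp outward divided by Papp inward.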

Liver [9] = assay: Intrinsic clearance in dog liver microsomes at 2.5 uM assessed per gram of liver; type: ADME, Canis lupus familiaris, microsome
[10] = Plasma protein binding in rat; type: ADME, cell-free; settings: read-out: PPB (converted)
[11] = Plasma protein binding in dog; type: ADME, cell-free, Canis lupus familiaris; settings: read-out: PPB (converted)
Cytochrome P450 1A2 = target: T1, Cytochrome P450 1A2 (Homo sapiens, UniProt P05177); assay: Inhibition of CYP1A2 in human liver microsomes; type: ADME
T1 sequence (P05177 whole entry): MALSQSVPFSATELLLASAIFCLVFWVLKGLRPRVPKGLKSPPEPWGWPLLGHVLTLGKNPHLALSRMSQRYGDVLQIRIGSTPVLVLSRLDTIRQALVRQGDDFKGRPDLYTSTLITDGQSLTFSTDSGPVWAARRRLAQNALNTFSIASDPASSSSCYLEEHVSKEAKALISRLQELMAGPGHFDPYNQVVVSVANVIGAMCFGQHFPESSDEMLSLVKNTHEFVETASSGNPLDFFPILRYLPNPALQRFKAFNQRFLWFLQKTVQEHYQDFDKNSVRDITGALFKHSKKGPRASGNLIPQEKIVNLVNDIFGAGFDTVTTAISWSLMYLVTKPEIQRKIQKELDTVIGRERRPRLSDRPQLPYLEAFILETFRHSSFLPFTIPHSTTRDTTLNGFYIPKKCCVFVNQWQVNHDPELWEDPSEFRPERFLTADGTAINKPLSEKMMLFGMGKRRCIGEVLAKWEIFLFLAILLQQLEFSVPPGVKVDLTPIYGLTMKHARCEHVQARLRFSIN

Rattus norvegicus [12] = assay: Anxiolytic activity in Wistar rat assessed as increase in water drinking time during punished period at 10 mg/kg, po qd for 19 days by Vogel punished drinking conflict test; type: functional, organism-based
Summary of the method: (§2)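 Vogel punished-drinking test in rats after 24 h water deprivation, with 60 s unpunished drinking; oral 10 mg/kg given once daily for 19 days, vehicle group dosed only on Day 19 as first-dose control; plasma sampled right after test; n=10 per group; ANOVA with Duncan post-hoc.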

[13] = (§3) Toxicity in po dosed Harlan-Wistar rat assessed as decrease in spontaneous locomotor activity photocell-based activity monitor test; type: organism-based; settings: Harlan-Wistar, in vivo
Summary of the method: (§4)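 Male Wistar rats were given 0, 10, 30 or 50 mg/kg p.o. Spontaneous locomotor activity (ambulatory movement) was recorded in a photocell-based activity monitor.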

Rattus norvegicus [14] = assay: as §3; type: organism-based; settings: in vivo; summary of the method: as §4
[15] = Clearance in male beagle dog at 0.5 mg/kg, iv administered as infusion; type: ADME, organism-based, Canis lupus familiaris; settings: in vivo
[16] = Volume of distribution in female beagle dog at 0.5 mg/kg, iv administered as infusion; type: ADME, organism-based, Canis lupus familiaris; settings: in vivo
Summary of the method: (§5)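 Single-dose PK: i.v. and oral dosing in Crl:CD(SD) rats and beagle dogs, plus a pilot oral nasogastric study in Cynomolgus monkeys using a Type IV lipid formulation. Rat i.v. vehicle was 80% cosolvent. Monkeys were fasted from 2 h before until 2 h after dosing, n=3 per sex. Rats also received [14C]-labelled compound orally at 50 mg/kg, with total radioactivity followed. Parameters are means; monkey values are medians.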

[17] = Terminal elimination half life in male Crl:CD(SD) rat at 4.5 mg/kg, po; type: ADME, organism-based; settings: in vivo, read-out: beta t1/2 (converted); summary of the method: as §5
[18] = Terminal elimination half life in male beagle dog at 0.5 mg/kg, iv administered as infusion; type: ADME, organism-based, Canis lupus familiaris; settings: in vivo, read-out: beta t1/2 (converted); summary of the method: as §5
[19] = Terminal elimination half life in female beagle dog at 0.5 mg/kg, iv administered as infusion; type: ADME, organism-based, Canis lupus familiaris; settings: in vivo, read-out: beta t1/2 (converted); summary of the method: as §5
[20] = Terminal elimination half life in fasted male beagle dog at 1 mg/kg, po; type: ADME, organism-based, Canis lupus familiaris; settings: in vivo, read-out: beta t1/2 (converted); summary of the method: as §5
[21] = Tmax in female Crl:CD(SD) rat at 4.5 mg/kg, po; type: ADME, organism-based; settings: in vivo; summary of the method: as §5
[22] = Tmax in male beagle dog at 0.5 mg/kg, iv administered as infusion; type: ADME, organism-based, Canis lupus familiaris; settings: in vivo; summary of the method: as §5
[23] = Tmax in fasted male beagle dog at 1 mg/kg, po; type: ADME, organism-based, Canis lupus familiaris; settings: in vivo; summary of the method: as §5
[24] = Tmax in fasted male cynomolgus monkey at 9 mg/kg, po administered as single dose; type: ADME, organism-based, Macaca fascicularis; settings: in vivo; summary of the method: as §5
[25] = Tmax in fasted female cynomolgus monkey at 9 mg/kg, po administered as single dose; type: ADME, organism-based, Macaca fascicularis; settings: in vivo; summary of the method: as §5
[26] = Cmax in male beagle dog at 0.5 mg/kg, iv administered as infusion; type: ADME, organism-based, Canis lupus familiaris; design: dose 0.5 mg/kg, route intravenous; settings: in vivo
[27] = Cmax in female beagle dog at 0.5 mg/kg, iv administered as infusion; type: ADME, organism-based, Canis lupus familiaris; design: dose 0.5 mg/kg, route intravenous; settings: in vivo
[28] = Cmax in fasted male beagle dog at 1 mg/kg, po; type: ADME, organism-based, Canis lupus familiaris; design: dose 1 mg/kg, route oral; settings: in vivo
[29] = Cmax in fasted female cynomolgus monkey at 9 mg/kg, po administered as single dose; type: ADME, organism-based, Macaca fascicularis; design: dose 9 mg/kg, route oral; settings: in vivo
[30] = AUC in male Crl:CD(SD) rat at 4.5 mg/kg, po; type: ADME, organism-based; settings: in vivo
[31] = AUC in female Crl:CD(SD) rat at 4.5 mg/kg, po; type: ADME, organism-based; settings: in vivo
[32] = target: Metabotropic glutamate receptor 1 (Rattus norvegicus) (UniProt P23385); assay: Negative allosteric modulation of mGluR1 in newborn Sprague-Dawley rat cerebelli assessed as reduction of DHPG-induced cytosolic Ca2+ influx after 10 to 20 mins by fluo-4/AM-dye based fluorometric analysis; type: functional
Sequence of Metabotropic glutamate receptor 1 (Rattus norvegicus) (P23385 19-1199 limits assumed): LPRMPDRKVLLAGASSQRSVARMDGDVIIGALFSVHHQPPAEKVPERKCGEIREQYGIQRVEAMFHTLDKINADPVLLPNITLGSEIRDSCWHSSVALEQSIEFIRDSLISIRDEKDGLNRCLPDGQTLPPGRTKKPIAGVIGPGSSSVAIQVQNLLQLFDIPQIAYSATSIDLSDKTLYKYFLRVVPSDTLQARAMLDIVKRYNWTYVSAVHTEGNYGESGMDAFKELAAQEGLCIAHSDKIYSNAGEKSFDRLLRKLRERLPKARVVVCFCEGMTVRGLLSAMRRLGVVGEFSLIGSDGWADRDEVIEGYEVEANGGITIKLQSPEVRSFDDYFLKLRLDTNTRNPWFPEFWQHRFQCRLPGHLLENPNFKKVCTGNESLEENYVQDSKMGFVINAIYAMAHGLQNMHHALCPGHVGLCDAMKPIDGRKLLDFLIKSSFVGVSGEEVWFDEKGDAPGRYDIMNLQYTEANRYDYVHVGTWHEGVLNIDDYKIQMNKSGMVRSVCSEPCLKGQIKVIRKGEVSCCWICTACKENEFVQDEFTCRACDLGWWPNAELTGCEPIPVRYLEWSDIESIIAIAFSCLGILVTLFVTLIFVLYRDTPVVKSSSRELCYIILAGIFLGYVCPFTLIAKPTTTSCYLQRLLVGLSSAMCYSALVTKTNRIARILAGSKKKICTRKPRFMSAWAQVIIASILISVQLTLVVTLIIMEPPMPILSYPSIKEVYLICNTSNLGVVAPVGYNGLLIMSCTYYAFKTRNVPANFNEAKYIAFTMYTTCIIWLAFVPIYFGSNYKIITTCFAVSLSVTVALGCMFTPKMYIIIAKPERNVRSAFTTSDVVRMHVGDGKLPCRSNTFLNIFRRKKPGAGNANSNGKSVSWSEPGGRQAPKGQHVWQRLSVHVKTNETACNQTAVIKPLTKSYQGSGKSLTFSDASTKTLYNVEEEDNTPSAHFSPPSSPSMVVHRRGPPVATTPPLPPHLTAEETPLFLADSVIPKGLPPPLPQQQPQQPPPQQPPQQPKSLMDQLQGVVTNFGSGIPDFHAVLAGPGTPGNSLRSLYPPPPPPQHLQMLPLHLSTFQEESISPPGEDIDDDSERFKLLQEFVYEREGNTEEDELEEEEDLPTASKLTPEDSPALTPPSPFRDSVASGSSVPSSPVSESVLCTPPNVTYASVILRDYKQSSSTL

[33] = Plasma concentration in Wistar rat at 10 mg/kg, po qd measured after first dosing during Vogel punished drinking conflict test; type: ADME, organism-based; summary of the method: as §2

- CLint (Liver [1]): 0.25 mL/min/g
- solubility [6]: 10 µg/mL (≈ 23.6 µM)
- Papp (MDR1 [7]): 11.5 ×10⁻⁶ cm/s
- efflux ratio (MDR1 [8]): 0.74
- CLint (Liver [9]): 0.27 mL/min/g
- fraction unbound [10]: 0.0027
- fraction unbound [11]: 0.0025
- IC50 (Cytochrome P450 1A2): > 10 µM
- clearance [15]: 6.43 mL/min/kg
- Vd [16]: 9.2 L/kg
- half-life [17]: 7.06 h
- half-life [18]: 12.2 h
- half-life [19]: 11.8 h
- half-life [20]: 12.8 h
- Tmax [21]: 0.75 h
- Tmax [22]: 0.5 h
- Tmax [23]: 0.75 h
- Tmax [24]: 1.7 h
- Tmax [25]: 1.3 h
- Cmax [26]: 1540 nM
- Cmax [27]: 1140 nM
- Cmax [28]: 492 nM
- Cmax [29]: 33 nM
- AUC [30]: 2.19 µM·h
- AUC [31]: 7.3 µM·h
- Activity [32]: Active
- concentration at 1 day [33]: 787 nM
SMILES: N#Cc1cccc(S(=O)(=O)c2cnc3cc(F)ccc3c2-c2ccc(Cl)cc2)c1
- minimal effective dose (Rattus norvegicus [2]): 3 mg/kg
- minimal effective dose (Rattus norvegicus [3]): 0.5 mg/kg
- TI (Rattus norvegicus [4]): >30
- TI (Rattus norvegicus [5]): 28.3
- Activity (Rattus norvegicus [12]): Active
- NOAEL [13]: 30 mg/kg
- Activity (Rattus norvegicus [14]): Dose-dependent effect
- ED50 (Rattus norvegicus [14]): 50 mg/kg
